Screening results deposited in PubChem by several laboratories.
Most compounds without a hit are left out; they make up all but 1.5% or so of the library.
VLA-4 inh – inhibition in a human VLA-4 binding assay; inhibition, % (about 7 µM as worked out from the volumes in the protocol); 330,000 compounds, 0.2% hits; P13612; VLA-4 expressing cells, ligand binding flow cytometry; in the data active = inhibition above about 50%
Myeloid diff MLP – myeloid differentiation induction; 360,000 compounds, 1% hits; ER-HoxA9 myeloid progenitors, lysozyme-GFP differentiation, flow cytometry; calls only at 10 µM; AID 624256;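 active = normalized GFP-positive differentiation at or above the plate's own cutoff, the solvent-only control mean plus 3 SD; inconclusive = no clear call, values can overlap the other calls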;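 note: cells exposed to compound for four days before flow analysis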
SENP1 inh – blocks the human SENP1 SUMO protease catalytic domain | recombinant SENP1 catalytic domain, CyPet-SUMO1-YPet FRET cleavage | inhibition, % at 10 µM | 360,000 compounds, 0.21% hits | AID 624204;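 active = inhibition at least 30% at 10 µM, raw YFP signal under a set limit, fluorescence ratio 0.5 to 1.5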
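Controls: no-enzyme wells low, DMSO-plus-enzyme wells high control. Test system: human recombinant His6-tagged SENP1 catalytic domain enzyme. Reagent: SFCypet-SUMO1-SFYpet FRET protein substrate, 25 nM final. Doses: one dose per compound, 10 µM, 0.5% DMSO. Detection: FRET, CFP and YFP emission. Timing: 50 min reaction at room temperature.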
Platelet DG rel – platelet dense granule release activity. human platelet-rich plasma, SFLLRN dense granule ATP release, luminescence. inhibition, %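 (compounds screened at 7.5 µM in platelet-rich plasma)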. 300,000 compounds, 0.22% hits;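 active = mean replicate score, as percent of positive control, at or above 50; inconclusive = mean below 50 but at least one replicate at or above 50; inactive = mean and every replicate below 50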
Hits are given with their value; n = inactive; u = inconclusive; x = no result shown; + = active, no number.

SMILES	VLA-4 inh	Myeloid diff MLP	SENP1 inh	Platelet DG rel
CCN(CC)C(=O)CSc1nnc(COc2ccc(OC)cc2)n1N	n	n	n	n
COC(=O)c1ccccc1NC(=O)C1CCCO1 (stereo not given)	n	+	n	n
O=C(O)c1cc(O)c2c(c1)[C@@H]([C@H]1c3cc(C(=O)O)cc(O)c3C(=O)c3c(O[C@@H]4O[C@H](CO)[C@@H](O)[C@H](O)[C@H]4O)cccc31)c1cccc(OC3O[C@H](CO)[C@@H](O)[C@H](O)[C@H]3O)c1C2=O (stereo not given in full)	57	n	n	n
COc1cc(C)ccc1S(=O)(=O)NC(=O)C1(C)CCN1C(=O)Cc1ccc(Cl)cc1Cl (stereo not given)	x	+	n	x
CCOc1ccc(Nc2nc(N)c3ccccc3n2)cc1	n	n	n	90.5
N#CC1=C(N)Oc2cc(N)ccc2C1c1cc(Br)cs1 (stereo not given)	n	+	n	n
CC(C)C[C@H]1CNC(=S)N1C[C@H]1CCCN1C[C@H](Cc1ccccc1)N1C[C@H](Cc2ccc(O)cc2)N(CC2CCCCCC2)C1=S	x	+	n	x
Cc1ccc2[nH]c3c(c2c1)CN(C(=O)CN1CC(C)OC(C)C1)CC3 (stereo not given)	n	+	n	x
CCn1c(COc2ccc(C)cc2)nnc1SCC(=O)C(C)(C)C	n	n	n	n
Cc1nc(S/C(C(=O)O)=C2/C(=O)Nc3ccccc32)n[nH]1	n	n	n	61
COc1cccc(/C=N/Nc2nn3cnnc3c3ccccc23)c1O	n	n	55	n
COc1ccc(-c2nc(-c3ccccn3)ncc2S(C)(=O)=O)cc1	n	n	n	n
Cc1c(C(=O)OC(C)C)[nH]c2c1C(=O)CCC2	n	n	n	n
CCOc1ccccc1N(C)C(=O)Cn1ncc2c([nH]c3ccc(C)cc32)c1=O	n	u	n	n
CCOC(=O)c1ccc(N2N=C(C)/C(=C/C=C/c3ccco3)C2=O)cc1	n	n	n	n
CNc1nc2cc([N+](=O)[O-])c([N+](=O)[O-])cc2nc1NC	n	u	43	n
N#Cc1c(NC(=O)c2ccccc2Cl)n(Cc2ccccc2)c2nc3ccccc3nc12	n	+	n	x
CC(=O)N1C2=CCCC3CCCCC23c2ccccc21 (stereo not given)	x	+	n	x
CN(C)C(CNC(=O)c1ccc(NC(=O)CC#N)cc1)c1ccccc1 (stereo not given)	n	x	n	n
COc1cc(CN(C(=O)c2cccs2)C2CCS(=O)(=O)C2)cc(OC)c1OC (stereo not given)	n	n	n	n
CC1CN(C(=O)CSc2nnc(CNC(=O)c3ccc(S(=O)(=O)N(C)C)cc3)o2)CC(C)O1 (stereo not given)	n	x	n	n
COc1cccc(CN2CCNC(=O)C2CC(=O)NC2CCCC2)c1OC (stereo not given)	n	n	n	n
NS(=O)(=O)c1cccc(NC(=O)c2cccc(Oc3ccccc3)c2)c1	n	+	n	n
CN(C(=O)c1ccccc1C(=O)OCC(=O)Nc1cccc(Br)c1)c1ccccc1	n	n	n	x
COC(=O)CSc1nnc(C)n1-c1ccc(C)cc1	n	+	n	n
SMILES	VLA-4 inh	Myeloid diff MLP	SENP1 inh	Platelet DG rel
O=C(Nc1cc(Br)ccc1O)c1cc(-c2ccccc2)on1	x	n	n	n
Cc1ccc(S(=O)(=O)N2CCc3c2cc([N+](=O)[O-])cc3[N+](=O)[O-])cc1	n	n	n	n
Cc1cc(C)cc(N(CCC#N)C(=O)COC(=O)c2ccc(OCc3c(C)noc3C)cc2)c1	n	n	n	n
CC(C)OCCCN(C)C1CCN(S(=O)(=O)c2ccc(-c3cc(C(F)(F)F)no3)s2)CC1	n	+	n	n
COC(=O)c1ccccc1NC(=O)c1ccc(NC(=O)C2CCCO2)cc1 (stereo not given)	n	n	n	n
CCc1ccc(CNC(=O)C(=O)NCC2CCCO2)cc1 (stereo not given)	n	n	n	n
Cc1cc(S(=O)(=O)N2CCCOC2CNC(=O)C(=O)NCCCN2CCOCC2)ccc1F (stereo not given)	n	n	n	n
CCCCn1c(NC(=O)c2ccccc2Cl)c(C#N)c2nc3ccccc3nc21	n	+	n	n
O=C1CCN(Cc2ccc(Br)cc2)CCN1[C@H](CO)Cc1ccccc1	n	n	n	n
CN(C)C(=O)C(CCN1CCC(O)(c2ccc(Cl)cc2)CC1)(c1ccccc1)c1ccccc1	n	+	n	n
COc1cccc(OCc2cc(C(=O)N(C)C3CCOCC3)no2)c1	n	+	n	n
COc1ccc(C(=O)CC(Nc2ccc([N+](=O)[O-])cc2)c2ccc(Cl)cc2)cc1 (stereo not given)	n	+	n	n
Cc1ccccc1NC(=O)C1CCN(C(=O)N2CCOc3ccccc32)CC1	n	n	n	n
Cc1sc2ncnc(N3CCC(C(=O)Nc4cc(S(C)(=O)=O)ccc4Cl)CC3)c2c1C	n	n	n	n
COc1ccc(NC(=O)/C=C/C(=O)O)c([N+](=O)[O-])c1	n	n	n	n
Cc1cccc(Oc2cc([N+](=O)[O-])cc3c2C(=O)Nc2ccccc2O3)c1	n	n	n	n
O=C1C2C3C=CC(C4CC34)C2C(=O)N1CCCCN1CCN(c2ccc(F)cc2)CC1 (stereo not given)	n	n	n	n
CCOC(=O)Cn1c(-c2nonc2NC(=O)c2ccccc2F)nc2ccccc21	n	+	n	n
CCc1cc2c(-c3ccccc3)cc(=O)oc2cc1OC(C)C(=O)NCC1CCC(C(=O)O)CC1 (stereo not given)	n	n	n	n
O=C(CCl)Nc1ccccc1Sc1ccc(Cl)cc1	n	n	n	n
Cc1ccc(S(=O)(=O)N(C)CC(=O)N2CCN(Cc3ccccc3)CC2)cc1	n	n	n	n
COc1ccc(CN(C(=O)c2ccccc2Br)C2CCS(=O)(=O)C2)cc1 (stereo not given)	n	n	n	n
CN(C)c1ccc(N=Nc2nc3ccccc3n2C)cc1	n	n	n	182
Cc1ccc(/C=N/NC(=O)c2cccc(NC(=O)c3ccccc3Cl)c2)o1	n	+	n	n
CC(=O)c1ccccc1NC(=O)CN1C(=O)NC2(CCCCCCC2)C1=O	x	n	n	x
SMILES	VLA-4 inh	Myeloid diff MLP	SENP1 inh	Platelet DG rel
CN1/C(=C\C(=S)NC(=O)c2cccc(Br)c2)C(C)(C)c2ccccc21	n	+	n	n
Fc1ccc(-n2nnc(-c3cccnc3)n2)cc1	x	n	n	n
Cc1ccsc1C(=O)Nc1nc2ccccc2[nH]1	n	n	n	100
Cc1ccn2c(C(=O)N/N=C\c3ccccc3[N+](=O)[O-])c(C)nc2c1	n	+	n	n
Cc1ccc(S(=O)(=O)N2[C@@H](c3ccc4c(c3)OCO4)C(C(=O)O)=C[C@H]2C(C)(C)C)cc1	n	n	n	x
CCCc1nc2c(=O)n(C)c(=O)nc-2n(C)n1	x	u	34	x
Fc1cccc(Cl)c1Cn1ncc2ccccc21	n	n	n	n
O=C(NCc1ccc(OC(F)(F)F)cc1)c1cccc2c1C(=O)c1ccc(N3CCCC3)cc1S2(=O)=O	n	+	n	x
Clc1ccc(/C=C/c2nc3ccccc3[nH]2)cc1	n	n	n	78
CCOc1ccc(/C=N/NC(=O)c2[nH]ncc2Br)c(O)c1	n	u	n	84
Cc1cc(C)c([N+](=O)[O-])cc1NCC(=O)N1CCN(c2ccccc2)CC1	n	+	n	n
Cc1ccc2c(CC(=O)NC3CCS(=O)(=O)C3)coc2c1C (stereo not given)	n	n	n	n
CCOC(=O)Cc1nn2c(=O)cc(C)nc2s1	n	+	n	n
